Experimental data gathered from unrelated publications.
Compare with care: the assays were run in different laboratories.
Target: Inhibitor of nuclear factor kappa-B kinase subunit beta (IKBKB, Homo sapiens, UniProt O14920)

Nc1nc(Nc2ccccc2)sc1C(=O)c1c(F)cccc1F — remaining activity (enzyme activity; inhibitor; 10 µM): 82%
FC(F)c1nc2ccccc2n1-c1nc(N2CCOCC2)nc(N2CCOCC2)n1 — remaining activity (enzyme activity; inhibitor; 10 µM): 94%
CCCCNc1ncc2c(-c3ccc(F)cc3)nn(C[C@H]3CC[C@H](N)CC3)c2n1 — inhibition (target engagement in cells; inhibitor; chemoproteomics; 20 mM): -14.9%
Cn1c2c(Cl)c(Cl)ccc2c2cn[nH]c(=O)c21 — ΔTm (thermal stability; DSF; 10 µM): -0.1 °C
NS(=O)(=O)c1cc(NC(=O)Cc2ccccc2)ccc1Oc1cccc(Cl)c1 — remaining binding (cell-free assay; competition with immobilised ligand; 1 µM): 91%
Cc1ccc(Nc2nccc(N(C)c3ccc4c(C)n(C)nc4c3)n2)cc1S(N)(=O)=O — inhibition (enzyme activity; inhibitor; 10 µM): 17%
COc1cc2ncnc(Nc3ccc(F)c(Cl)c3)c2cc1OCCCN1CCOCC1 — remaining signal (cell-free assay; 0.5 µM): 86.5%
Cc1cc(NC(=O)c2cccc3cc(-c4cccc5[nH]nc(N)c45)ccc23)ccc1F — activity vs control (enzyme activity; inhibitor; 0.1 µM): 106%
CNC(=O)c1cc(Oc2ccc(NC(=O)Nc3ccc(Cl)c(C(F)(F)F)c3)cc2)ccn1 — inhibition (enzyme activity; inhibitor; 10 µM): -26%
COc1ccc2c(c1)O[C@@H](c1ccc(OC)c(OC)c1)C[C@H]2NC(=O)C1(c2ccc3c(c2)OC(F)(F)O3)CC1 — remaining binding (cell-free assay; competition with immobilised ligand; 1 µM): 95%
Cc1sc(C(=O)NC2COC2)cc1-n1cc(NC(=O)Nc2c(F)cccc2Cl)cn1 — remaining activity (enzyme activity; inhibitor; 10 µM): 86.8%
Cc1ccc(NC(=O)c2ccc(CN3CCN(C)CC3)cc2)cc1Nc1nc(-c2cccnc2)cs1 — remaining signal (cell-free assay; 0.5 µM): 97.8%
CCC(=O)N[C@@H]1CC[C@H](C(=O)N(C)c2ccc(-c3nc4ccccc4o3)cc2)C1 — remaining binding (cell-free assay; competition with immobilised ligand; 1 µM): 100%
CN(c1ncccc1CNc1nc(Nc2ccc3c(c2)CC(=O)N3)ncc1C(F)(F)F)S(C)(=O)=O — inhibition (enzyme activity; inhibitor; 1 µM): 12.7%
Cn1c2c(c3ccc(Cl)c(Cl)c31)C(C#N)C1(CCNCC1)NC2=O (racemic) — ΔTm (thermal stability; DSF; 10 µM): 0.6 °C
CN(C)C1CCN(CC#Cc2nn(C3CCCC3)c3nc(NCc4ccccc4)ncc23)C1 (stereo not shown) — inhibition (enzyme activity; inhibitor; FRET; 1 µM): 1%
CCS(=O)(=O)c1cc2cc(C[C@@](O)(CC(C)(C)c3ccc(F)cc3C(N)=O)C(F)(F)F)[nH]c2cn1 — remaining binding (cell-free assay; competition with immobilised ligand; 1 µM): 83%
COc1cc2ncnc(Nc3ccc(Oc4ccccc4)c(C)c3C)c2cc1OC — inhibition (enzyme activity; inhibitor; 1 µM): 3%
Nc1ncnc2occ(-c3ccc(NC(=O)Nc4cc(C(F)(F)F)ccc4F)cc3)c12 — remaining activity (enzyme activity; inhibitor; 20 µM): 0.55%
C[C@@H]1CN(c2cc(-c3nn(C)c4ccc(OC5(C)CC5)cc34)ncn2)C[C@H](C)O1 — remaining binding (cell-free assay; competition with immobilised ligand; 1 µM): 76%
N#CCCc1ccc2c(c1)-c1[nH]c3ccc([N+](=O)[O-])cc3c1CC(=O)N2 — remaining signal (cell-free assay; 0.5 µM): 96.3%
CCCOc1ccc(OC)c(F)c1C(=O)c1ccc(C(=O)N[C@@H]2CNC[C@H]2NC(=O)c2ccc3[nH]ncc3c2)cc1 — remaining activity (enzyme activity; inhibitor; 10 µM): 62%
O=C(NCCCC1CCCCC1)c1ccc(CNC(=O)c2cnn(-c3ccccc3)c2C(F)(F)F)cc1 — remaining binding (cell-free assay; competition with immobilised ligand; 0.1 µM): 100%
CC(C)(C)c1nc2c(s1)c1nc(N)ncc1c1ccc(NS(=O)(=O)c3c(F)cccc3F)c(F)c12 — remaining activity (enzyme activity; inhibitor; radiometric; 1 µM): 79%
CCOCCn1cc(C(=O)Nc2ccc(-n3nc(-c4cccnc4)cc3C(F)(F)F)cn2)ccc1=O — remaining binding (cell-free assay; competition with immobilised ligand; 1 µM): 100%
O=c1c2ccccc2[nH]c(=S)n1CCN1CCC(=C(c2ccc(F)cc2)c2ccc(F)cc2)CC1 — remaining activity (enzyme activity; inhibitor; 0.5 µM): 99.5%
Cn1c2c(c3ccc(Cl)c(Cl)c31)C(C#N)C(C)(C)NC2=O (stereo not shown) — ΔTm (thermal stability; DSF; 10 µM): -0.4 °C
CCN(CC)CCNC(=O)c1c(C)[nH]c(/C=C2\C(=O)Nc3ccc(F)cc32)c1C — inhibition (enzyme activity; inhibitor; 10 µM): 9%
COc1cc(Nc2cnc(C#N)c(O[C@H](C)CN(C)C)n2)ncc1-c1cnn(C)c1 — remaining activity (enzyme activity; inhibitor; radiometric; 10 µM): 86%
O=c1cc(-c2cccc3c2Sc2ccccc2S3)oc(N2CCOCC2)c1 — remaining activity (enzyme activity; inhibitor; 0.5 µM): 101%
N#CC1(c2ccccn2)CCN(Cc2cc(C(=O)N3CCCC3)c(=O)n3ccccc23)CC1 — remaining binding (cell-free assay; competition with immobilised ligand; 1 µM): 99%
c1ccc(CNc2nc(N3CCOc4ccccc43)nc3c2CCCC3)cc1 — inhibition (target engagement in cells; inhibitor; chemoproteomics; 20 mM): -6.4%
CC(C)(C)C(=O)c1sc(NC2CCCCC2)nc1N — remaining activity (enzyme activity; inhibitor; 10 µM): 99%
CN1CCC2(CC1)NC(=O)c1c(c3ccc(Cl)c(Cl)c3n1C)C2C#N (racemic) — ΔTm (thermal stability; DSF; 10 µM): -0.2 °C
O=C(CSc1nc2nccnc2c(=O)n1CCc1ccccc1)Nc1nccs1 — inhibition (enzyme activity; inhibitor; 10 µM): 12%
Cc1ccc(C(=O)Nc2ccc(CN3CCN(C)CC3)c(C(F)(F)F)c2)cc1C#Cc1cnc2cccnn12 — remaining activity (enzyme activity; inhibitor; 23.5 nM): 37%
CCC1(CC)NC(=O)c2c(c3ccc(Cl)c(Cl)c3n2C)C1C#N (stereo not shown) — ΔTm (thermal stability; DSF; 10 µM): 0.1 °C
Cc1ccc(NC(=O)c2ccc(C)c(C(F)(F)F)c2)cc1C#Cc1nn(C2CCC(O)CC2)c2ncnc(N)c12 (stereo not shown) — remaining signal (cell-free assay; 10 µM): 33%
O=C(Nc1cnn(-c2csc(C(=O)NC3COC3)c2)c1)Nc1c(F)cccc1Cl — remaining activity (enzyme activity; inhibitor; 5 µM): 94.7%
FC(F)(F)Oc1cccc(-c2cnc3ccc(-c4ccncc4)nn23)c1 — activity vs control (enzyme activity; inhibitor; radiometric; 1 µM): 94%
